Test results taken from ChEMBL document CHEMBL1126944, “Benzoquinazoline inhibitors of thymidylate synthase: enzyme inhibitory activity and cytotoxicity of some sulfonamidobenzoylglutamate and related derivatives” (J Med Chem, 1993).

Columns and labels:
MOLT-4 [1] = test: Inhibition constant against the transport of [3H]- methotrexate (MTX) by MOLT-4 T-cell; format: functional, Homo sapiens
In short: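 Uptake of [3H]methotrexate, a substrate of the reduced folate carrier, into MOLT-4 T-cell leukemia cells measured with and without compound. Inhibition constant derived against this transport.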

Thymidylate synthase [2] = target: T1, Thymidylate synthase (Homo sapiens, UniProt P04818); test: Inhibition of purified human thymidylate synthase (TS) isolated from an Escherichia coli harboring a plasmid with thy A gene cloned from SV40 transformed human fibroblast cells; format: cell-free
In short: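 Purified recombinant human TS, expressed in E. coli from a thyA gene cloned from SV40-transformed human fibroblasts. Inhibition was measured by a modified tritium-release assay. Ki was estimated by treating compounds as tight-binding noncompetitive inhibitors.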

MCF7 [3] = test: Cell culture cytotoxicity of MCF-7 breast adenocarcinoma cells; format: functional, Homo sapiens
In short: (§1)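 MCF-7 cells kept in folic acid-free RPMI 1640 with 10 nM (6R,S)-5-formyltetrahydrofolic acid as sole folate plus 10% charcoal-dialyzed FBS. MTT dye-reduction assay after continuous drug exposure for 96 h. Value is the concentration giving 50% reduction in growth rate.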

SW480 [4] = test: Cell culture cytotoxicity of SW480 colon adenocarcinoma cells.; format: functional, Homo sapiens
In short: (§2)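 SW480 or MOLT-4 cells grown in folic acid-free RPMI 1640 supplemented with 10 nM (6R,S)-5-formyltetrahydrofolic acid and 10% charcoal-dialyzed FBS. Continuous 72 h drug exposure, growth read by MTT tetrazolium dye reduction. Reported as the concentration halving growth rate.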

[5] = Velocity compared to a control 50 uM aminopterin run on each test; format: ADME
In short: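 Substrate activity toward partially purified hog liver folylpolyglutamate synthetase. Velocity expressed as percent of a 50 µM aminopterin control included in every run.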

[6] = Ratio of relative velocity to that of the Michaelis constant
Thymidylate synthase [7] = target: T1, Thymidylate synthase; test: Inhibition of purified human thymidylate synthase isolated from an Escherichia coli harboring thy A gene cloned from SV40 transformed human fibroblast cells; format: cell-free
Thymidylate synthase [8] = target: T1, Thymidylate synthase; test: Inhibitory activity against thymidylate synthase (TS); details: read-out: I50
SW480 [9] = test: Cell culture cytotoxicity of SW480 colon adenocarcinoma cells; format: functional, Homo sapiens; in short: as §2
Sus scrofa = organism: Sus scrofa; details: Liver
MOLT-4 [10] = target: MOLT-4
MOLT-4 [11] = test: Cell culture cytotoxicity of MOLT-4 T-cell leukemia cells; format: functional, Homo sapiens; in short: as §2
MCF7 [12] = test: Cell culture cytotoxicity (CCCT) of MCF-7 breast adenocarcinoma cells; format: functional, Homo sapiens; in short: as §1

T1 sequence (P04818 whole entry): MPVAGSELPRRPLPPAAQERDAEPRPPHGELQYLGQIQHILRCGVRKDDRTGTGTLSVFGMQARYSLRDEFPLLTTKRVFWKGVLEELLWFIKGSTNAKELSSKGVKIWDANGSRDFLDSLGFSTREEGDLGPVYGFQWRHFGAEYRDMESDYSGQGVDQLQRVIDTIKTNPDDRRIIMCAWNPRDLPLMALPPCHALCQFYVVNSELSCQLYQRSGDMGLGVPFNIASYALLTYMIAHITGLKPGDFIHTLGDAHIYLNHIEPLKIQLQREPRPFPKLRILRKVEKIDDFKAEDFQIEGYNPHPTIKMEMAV

Row | Vm rel [5] | Structure (SMILES) | CCCT (MCF7 [3]) | CCCT (SW480 [9]) | further results
1 | – | Nc1nc(O)c2c(ccc3cc(S(=O)(=O)Nc4ccc(C(=O)N[C@@H](CCC(=O)O)C(=O)O)cc4)c(Br)cc32)n1 | >50 µM | – | Inhibition (MOLT-4 [1]): 45%; Ki (Thymidylate synthase [2]): 16400 nM; CCCT (SW480 [4]): >50 µM
2 | 185% | Cc1nc2ccc3ccc(S(=O)(=O)Nc4ccc(C(=O)N[C@@H](CCC(=O)O)C(=O)O)cc4)cc3c2c(=O)[nH]1 | – | – | V/K [6]: 59.6; Ki (Thymidylate synthase [7]): 5.5 nM
3 | – | Nc1nc(O)c2c(n1)CCc1ccccc1-2 | >100 µM | – | –
5 | – | Cc1nc(O)c2c(n1)CCc1ccccc1-2 | >100 µM | – | –
6 | – | Cc1nc(O)c2c(n1)CCc1ccc(S(=O)(=O)N(C)c3ccc(C(=O)N[C@@H](CCC(=O)O)C(=O)O)cc3)cc1-2 | >50 µM | >50 µM | –
7 | 28.9% | Nc1nc(O)c2c(n1)CCc1cc(Br)c(S(=O)(=O)Nc3ccc(C(=O)N[C@@H](CCC(=O)O)C(=O)O)cc3)cc1-2 | >100 µM | >100 µM | –
8 | – | Cc1nc(O)c2c(ccc3c(S(=O)(=O)Nc4ccc(C(=O)N[C@@H](CCC(=O)O)C(=O)O)cc4)cccc32)n1 | 50 µM | >100 µM | Vel rem [5]: 55.2%
9 | – | Nc1nc(O)c2c(ccc3ccc(NS(=O)(=O)c4ccc(C(=O)N[C@@H](CCC(=O)O)C(=O)O)cc4)cc32)n1 | – | – | Inhibition (MOLT-4 [1]): 42%; Ki (Thymidylate synthase [2]): 100 nM; CCCT (SW480 [4]): >100 µM
10 | – | Cc1nc(O)c2c(ccc3ccccc32)n1 | >100 µM | – | –
11 | – | Cc1nc(O)c2c(ccc3ccc(S(=O)(=O)Nc4ccc(C(=O)N[C@@H](CCC(=O)O)C(=O)O)cc4)cc32)n1 | 0.07 µM | 2.4 µM | Km (Sus scrofa): 3.11 µM; Ki (MOLT-4 [10]): 4900 nM; CCCT (MOLT-4 [11]): 0.12 µM
12 | 102% | Nc1nc(O)c2c(n1)CCc1cc(S(=O)(=O)Nc3ccc(C(=O)N[C@@H](CCC(=O)O)C(=O)O)cc3)ccc1-2 | 25 µM | – | –
13 | 115% | Nc1nc(O)c2c(n1)CCc1ccc(S(=O)(=O)Nc3ccc(C(=O)N[C@@H](CCC(=O)O)C(=O)O)cc3)cc1-2 | 0.65 µM | 7.9 µM | CCCT (MOLT-4 [11]): 2.4 µM
14 | 109% | Cc1nc(O)c2c(n1)CCc1ccc(S(=O)(=O)Nc3ccc(C(=O)N[C@@H](CCC(=O)O)C(=O)O)cc3)cc1-2 | 0.65 µM | 4.1 µM | CCCT (MOLT-4 [11]): 0.2 µM
15 | – | C#CCN(c1ccc(C(=O)N[C@@H](CCC(=O)O)C(=O)O)cc1)S(=O)(=O)c1ccc2c(c1)CCc1nc(N)nc(O)c1-2 | >50 µM | >50 µM | CCCT (MOLT-4 [11]): >50 µM
16 | – | Nc1nc(O)c2c(ccc3ccc(Br)cc32)n1 | – | – | Ki (Thymidylate synthase [2]): 20 nM; CCCT (MCF7 [12]): 10 µM
